Only some compounds are listed: those with a hit (about 2.2% of all), similar ones and a draw of the others.
SUMO HTRF inh: blocks human SUMOylation mediated by UBC9 | P63279 | HTRF SUMOylation assay, SAE1/SAE2 + UBC9, in vitro | inhibition, % at 35 µM | actives 0.36% (n = 290,000) | AID 2006; in the data active = inhibition above about 50%, passing the limit was not always enough
Target sequence (P63279 whole entry, looked up): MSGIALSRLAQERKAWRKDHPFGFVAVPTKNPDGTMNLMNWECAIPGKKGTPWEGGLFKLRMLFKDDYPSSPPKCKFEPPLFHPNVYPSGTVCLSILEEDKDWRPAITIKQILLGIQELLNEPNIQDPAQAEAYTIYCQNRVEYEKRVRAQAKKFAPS
Apaf-1 inh: blocks human Apaf-1 apoptosome activity. O14727. reconstituted apoptosome caspase-3 activity, DEVD-Rh110 fluorescence. inhibition, % at 20 µM. actives 0.71% (n = 330,000). AID 489030; active = inhibition of at least 40% at 20 µM;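 also: plate controls were DMSO wells for no effect and DEVD-CHO caspase inhibitor wells for full effect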
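detection = Rh110 fluorescence intensity | test system = biochemical Apaf-1 apoptosome reconstitution | also added = cytochrome c and DEVD-Rh110 substrate | schedule = 30 min plus 50 min, RT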
Rin1 Abl inh: blocks binding of human Rin1 to Abl | P00519+Q13671 | TR-FRET Rin1/Abl binding, biochemical | inhibition, % at 7.35 µM | actives 0.4% (n = 360,000) | AID 588664; in the data active = inhibition above about 5%, passing the limit was not always enough
UBC13 inh: blocks human UBC13 polyubiquitin chain formation. inhibition, % at 20 µM. actives 0.47% (n = 330,000). AID 485273. P61088. TR-FRET; in the data active = inhibition above about 45%, passing the limit was not always enough
Target sequence (P61088 whole entry, looked up): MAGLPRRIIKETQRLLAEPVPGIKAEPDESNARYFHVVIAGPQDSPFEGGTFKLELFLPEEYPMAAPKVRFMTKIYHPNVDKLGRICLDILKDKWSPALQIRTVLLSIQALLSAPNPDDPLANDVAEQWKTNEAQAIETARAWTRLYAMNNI
PAD4 inh: blocks human protein arginine deiminase 4; actives 0.41% (n = 330,000); inhibition, % at 6.36 µM; recombinant PAD4, RCA probe fluorescence polarization;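 active = percent inhibition above a cutoff equal to the mean of all tested compounds plus 3 SD, cut at about 15% in these data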;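 also: 0% = PAD4 with RCA probe and DMSO and 100% = probe without PAD4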
GSTO1 inh: counter-screen for RBBP9 inhibitors: inhibitors of human GSTO1; inhibition, % at 5.96 µM; recombinant GSTO1, activity-based probe fluorescence polarization; actives 1.1% (n = 300,000); AID 1974;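 active = inhibition above the campaign mean inhibition plus 3 SD, cut at about 35% in these data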;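 also: 0% = GSTO1-1 with DMSO and 100% = wells lacking GSTO1-1 enzyme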
Target sequence (P78417 whole entry, looked up): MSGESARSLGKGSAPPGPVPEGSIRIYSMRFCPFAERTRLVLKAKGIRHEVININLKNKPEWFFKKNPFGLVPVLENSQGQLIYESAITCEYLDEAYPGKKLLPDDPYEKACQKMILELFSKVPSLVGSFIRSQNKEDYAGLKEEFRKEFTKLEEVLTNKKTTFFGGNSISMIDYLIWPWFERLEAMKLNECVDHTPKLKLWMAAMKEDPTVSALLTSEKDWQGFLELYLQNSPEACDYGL
GSTO1 inh conf: confirmation of human GSTO1 inhibitors | recombinant GSTO1, probe fluorescence polarization | shares compounds with GSTO1 inh | actives 54% (n = 2,400) | AID 2176 | inhibition, % at 5.96 µM;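 active = inhibition above the primary screen's cutoff, its mean inhibition plus 3 SD, cut at about 35% in these data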;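 also: loss of polarization as inhibitors block binding of rhodamine sulfonate ester activity probe; 0% = GSTO1 with DMSO and 100% = wells lacking GSTO1 enzyme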
PAD4 FP conf: PAD4 (human) inhibition, confirmed | shares compounds with PAD4 inh | recombinant PAD4, RCA probe fluorescence polarization | inhibition, % at 6.36 µM | actives 28% (n = 1,200);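 active = mean inhibition across replicates above the hit cutoff set by the earlier primary screen, cut at about 15% in these data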;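 also: inhibitors block active-site labeling by the probe so polarization falls; 0% = PAD4 with probe and DMSO and 100% = probe without PAD4 enzyme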
Apaf-1 inh conf: confirmation of Apaf-1 inhibitors | shares compounds with Apaf-1 inh | reconstituted apoptosome, caspase-3 DEVD-Rh110 fluorescence | inhibition, % at 20 µM | actives 25% (n = 1,800);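 active = mean inhibition of at least 40% at 20 µM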;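 also: plate controls were DMSO wells for no effect and DEVD-CHO caspase inhibitor control wells for full effect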
Rh110 interf inh: Rh110 signal interference in Apaf-1 inhibitor counter-screen; shares compounds with Apaf-1 inh; Rh110 fluorescence interference, quenched caspase reaction; activation (fluorescence interference), % at 20 µM; 1,800 tested, under 10 active;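 active = signal rise of 40% or more at 20 µM, treated as a fluorescence artifact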
Fluor interf inh: Apaf-1 inhibitor counter-screen fluorescence artifact; shares compounds with Apaf-1 inh; 460 tested, under 10 active; fluorescence interference counterscreen, Apaf-1 assay format; IC50, µM; AID 588538; call rule not given here
* = called active by the depositor; u = inconclusive; x = no result shown.

SMILES | SUMO HTRF inh | Apaf-1 inh | Rin1 Abl inh | UBC13 inh | PAD4 inh | GSTO1 inh | GSTO1 inh conf | Apaf-1 inh conf | Rh110 interf inh | others
O=C1c2ccccc2C(=O)c2c1cccc2N1CCCC1 | -16 | x | -13 | x | 28* | 56* | 10 | x | x | PAD4 FP conf=1
Oc1ccc(NC(=S)N=Nc2c(O)[nH]c3ccc(Br)cc23)cc1 | -76 | 16 | 5 | u | x | x | x | x | x
Cc1ccc(-c2c(C(=O)Nc3ccccc3C)c(C)[nH]c(=S)c2C#N)o1 | 13 | 16 | -33 | 18 | -20 | 12 | x | x | x
CN1CCN(c2ccc(NC(=O)c3cc([N+](=O)[O-])ccc3N3CCOCC3)cc2)CC1 | 16 | 11 | -4 | -17 | -2 | -1 | x | x | x
CCC(C)NC(=O)CSc1ccc(NC(C)=O)cc1 (centres undefined) | 3 | 10 | -1 | 1 | 0 | 12 | x | x | x
CC1=CC(C)(C)N(C(=O)CCl)c2cc(C)ccc21 | 8 | -7 | 0 | 3 | 3 | 20 | x | x | x
O=C1C(O)=C(O)C(=O)c2ccccc21 | x | 92* | 24* | -102 | 2 | 81* | 68* | 67* | 7 | Fluor interf inh=>100
O=C(CSc1nnc(-c2cccnc2)n1-c1ccccc1)Nc1ccccc1 | 0 | -2 | 2 | -4 | 3 | -4 | x | x | x
O=C(N/N=C\c1ccc(-c2ccccc2[N+](=O)[O-])o1)C1COc2ccccc2O1 (centres undefined) | -11 | 79* | -3 | -32 | 29* | 66* | 47* | 8 | -3 | PAD4 FP conf=-7
CC1CCCCN1C(=O)COC(=O)C1CCN(S(=O)(=O)c2ccc3c(c2)OCCO3)CC1 (centres undefined) | x | 6 | 0 | -1 | -4 | 15 | x | x | x
CCCCn1c(N)c(N(CC(C)C)C(=O)CCNC(=O)c2ccc(Cl)cc2)c(=O)[nH]c1=O | x | 5 | 3 | -1 | -2 | 2 | x | x | x
CC(C)C(NC(=O)c1ccccc1)C(=O)N1CCCCCC1 (centres undefined) | 13 | 5 | 1 | -8 | -4 | 5 | x | x | x
O=C(O)CCCNc1cc(N2CCN(C(=O)c3ccco3)CC2)c2noc3c2c1C(=O)c1ccccc1-3 | -25 | 60* | -4 | -137 | -7 | 53* | 30 | 28 | 1
O=C(N/N=C/c1cn(-c2cccs2)nc1-c1ccccc1)c1ccccc1Br | -5 | 11 | -2 | -7 | -7 | -15 | x | x | x
COC(=O)c1cc(C)nc2c1C(=O)C(=O)C=C2N1CCOCC1 | 99* | 99* | -1 | -202 | 72* | 99* | 95* | 100* | 4 | PAD4 FP conf=67*;Fluor interf inh=>100
CC(=O)OCCCNc1cc(Sc2nc3ccccc3s2)c2nonc2c1[N+](=O)[O-] | 92* | 96* | 0 | -45 | -15 | 45* | 7 | 29 | 1
CS(=O)(=O)n1nc(-c2ccc(Cl)cc2)nc1N | 15 | 3 | 2 | -5 | -2 | 4 | x | x | x
CCOC(=O)c1c(C)oc2c1c(C=NCCC(=O)O)c(O)c1ccccc12 | x | 81* | 1 | -92 | -10 | 43* | 47* | 59* | 2 | Fluor interf inh=>100
CSc1ncc(CN2CCC(C(=O)Nc3cccc(-c4cscn4)c3)CC2)cn1 | -2 | -9 | 1 | -10 | -7 | 5 | x | x | x
COc1cccc(/C(C)=N/N=C(\C)c2cccc(OC)c2)c1 | -5 | 1 | -2 | -8 | x | x | x | x | x
COCCn1c(N)c(C(=O)OCc2ccccc2)c2nc3ccccc3nc21 | 101 | 94* | -2 | -12 | 5 | 70* | 58* | 8 | 1
Cc1cscc1-c1cc2nc(NCCCN(C)C)n(C)c(=O)c2s1 | x | x | -8 | x | x | x | x | x | x
COc1ccccc1Nc1cc2cc(Br)ccc2c(=O)[nH]1 | x | 97* | 1 | -137 | 34* | 42* | 12 | 98* | 16 | PAD4 FP conf=5;Fluor interf inh=>100
CC1=NN(c2ccc(C)cc2C)C(=O)C1C(c1ccccc1O)C1C(=O)N(c2ccc(C)cc2C)N=C1C (centres undefined) | 41 | 97* | 2 | -18 | 45* | 56* | 10 | 23 | -2 | PAD4 FP conf=-16
CCN1C(N(C)CCc2cccs2)=N[C@@H](c2ccccc2)C(C(=O)OC)=C1C | 8 | 8 | 2 | 14 | -2 | 1 | x | x | x
SMILES | SUMO HTRF inh | Apaf-1 inh | Rin1 Abl inh | UBC13 inh | PAD4 inh | GSTO1 inh | GSTO1 inh conf | Apaf-1 inh conf | Rh110 interf inh | others
Cc1ccc(-c2ccc(/C=N/N=C3/NC(=O)C(CC(=O)O)S3)o2)c([N+](=O)[O-])c1 (centres undefined) | -2 | 74* | 0 | -47 | 13 | 67* | 12 | 28 | 9
COc1cc2ccccc2cc1C(=O)N1CCN(c2ccccc2O)CC1 | x | 11 | -1 | -5 | 0 | x | x | x | x
CC1(C)CC(=O)C(C=Nc2ccc(O)c(N=CC3=C(O)CC(C)(C)CC3=O)c2)=C(O)C1 | -11 | 47* | 1 | -24 | -13 | 85* | 67* | 17 | 1
Cc1cc(=O)n(CCCc2ccccc2)[nH]1 | x | 12 | -2 | 3 | 29* | 42* | 8 | x | x | PAD4 FP conf=-5
CCOC(=O)C1CCCN(C(=O)C2c3ccccc3Oc3ccccc32)C1 (centres undefined) | 6 | 25 | -4 | -9 | 94* | 46* | 5 | x | x | PAD4 FP conf=11
O=C1c2ccccc2C(=O)c2[nH]c(=O)[nH]c21 | 0 | 80* | -10 | -191 | 17* | 64* | 62* | 75* | -2 | PAD4 FP conf=2;Fluor interf inh=>100
O=[N+]([O-])c1cc(Br)c(O)c(C=Nc2ccc(N3CCOCC3)cc2)c1 | 16 | 68* | -5 | -22 | 54* | 72* | -14 | 15 | 2 | PAD4 FP conf=-1
Cc1ccc(S(=O)(=O)Nc2ccc(O)c3ncccc23)cc1 | -28 | -3 | 0 | -21 | -4 | 10 | x | x | x
COc1cc2oc(=O)ccc2cc1[C@@H](O)[C@@H]1OC(C)(C)OC1(C)C | x | -1 | 1 | 7 | -3 | x | x | x | x
COc1cccc(CN(C)C(=O)C2CSC3(C)CCC(=O)N23)c1OC (centres undefined) | x | -9 | 0 | -1 | 2 | x | x | x | x
CCOc1ccc2nc3cc(NCc4ccc(OC)cc4)ccc3c(N)c2c1 | 18 | 96* | -19 | 38 | -7 | 50* | 32 | 82* | -4 | Fluor interf inh=>100
CCOC(=O)C1=CCN(S(=O)(=O)c2ccccc2C)C1c1ccccc1 (centres undefined) | x | x | 0 | x | x | x | x | x | x
COCCNC(=O)c1c(N)n(CCC2=CCCCC2)c2nc3ccccc3nc12 | 89 | 63* | -2 | -12 | -11 | 42* | 4 | 34 | 15

High-throughput results deposited in PubChem by several laboratories.
